In ChEMBL document CHEMBL4024804 (J Med Chem, 2018):
The source made the active and inactive calls. The rule behind the calls is not given here.

What was measured:
[1] = system: Tubulin (Sus scrofa); assay: Inhibition of tubulin (porcine brain) polymerization measured every min for 50 mins
[2] = system: A-375; assay: Antimigratory activity in human A375 cells assessed as wound closure at 5 nM after 22 hrs (reference value: 60.7 +/- […]); format: functional
[3] = system: A-375; assay: Antitumor activity against human A375 cells xenografted in nude mouse assessed as tumor growth inhibition at 30 mg/kg, ip administered every other day for 2 weeks relative to control; format: functional; conditions: A-375, ip, 336 h, read-out: TGI
Outline: (§1)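 Nude mice 6–8 weeks old; 2 × 10^6 A375 cells in FBS-free medium with Matrigel injected sc into dorsal flank. At about 100 mm3 mice were randomized, n = 8. Drug in 2:1 PEG300/PBS given ip every other day. Volume measured by caliper three times weekly (a × b2 × 0.5).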

[4] = system: A-375; assay: Antitumor activity against human A375 cells xenografted in nude mouse assessed as tumor growth inhibition at 15 mg/kg, ip administered every other day for 2 weeks relative to control; format: functional; conditions: A-375, ip, 336 h, read-out: TGI
Outline: as §1

[5] = system: Liver; assay: Half life in human liver microsomes by UPLC-MS analysis; format: ADME, microsome
Outline: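 Compound at 10 mM in DMSO diluted into human liver microsomes (0.6381 mg/mL protein) in 0.1 M potassium phosphate pH 7.4 with EDTA. NADPH regenerating system added, incubated at 37 °C for 0–4 h in triplicate. Quenched with cold acetonitrile containing warfarin as internal standard, analysed by UPLC–MS SIR. ke from log-linear regression; t1/2 = ln 2/ke.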

[6] = Antitumor activity against human PC3-TxR cells xenografted in nude mouse assessed as tumor growth inhibition at 30 mg/kg, ip administered every other day for 3 weeks; format: functional; conditions: 504 h, read-out: TGI
Outline: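 Nude mice 6–8 weeks old; 2.5 × 10^6 PC-3/TxR cells with Matrigel injected sc into dorsal flank. […] At about 100 mm3 mice were randomized, n = 7. Drug in 2:1 PEG300/PBS given ip every other day. Caliper volume a × b2 × 0.5. TGI computed from start and end mean volumes relative to the vehicle group.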

[7] = system: M14; assay: Cytotoxicity against human M14 cells after 72 hrs by MTS assay; format: functional, cell-based; conditions: M14, 72 h
Outline: (§2)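 Melanoma cells grown in DMEM with 10% FBS and seeded at 1800–3500 cells per well, then incubated overnight. Cells treated for 72 h with 10 concentrations from 0.03 nM to 1 μM, with DMSO vehicle, in four replicates. MTS added for at least 1 h at 37 °C and absorbance read at 490 nm. IC50 obtained by nonlinear regression.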

[8] = system: PC-3; assay: Cytotoxicity against human PC3 cells after 72 hrs by MTS assay; format: functional, cell-based; conditions: PC-3, 72 h
Outline: (§3)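 Cells treated 72 h at 10 concentrations, 0.03 nM–1 μM, n = 4. MTS read at 490 nm; IC50 by nonlinear regression. RI = resistant IC50 / parental IC50.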

[9] = organism: Homo sapiens; assay: Inhibition of tubulin polymerization in human WM164 cells assessed as fragmentation of microtubules at 100 nM after 18 hrs using DAPI by immunofluorescence-based confocal microscopic method; format: cell-based
Outline: (§4)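 WM164 cells on glass coverslips (125 000 cells/well), incubated overnight, treated 18 h with 100 nM compound or DMSO vehicle. Stained with anti-α-tubulin and Alexa Fluor 647 anti-mouse IgG, mounted in DAPI-containing medium, and imaged by confocal microscopy.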

[10] = organism: Homo sapiens; assay: Inhibition of tubulin polymerization in human WM164 cells assessed as increase in cytoplasmic soluble tubulin levels at 100 nM after 18 hrs using DAPI by immunofluorescence-based confocal microscopic method; format: cell-based
Outline: as §4

[11] = system: A-375; assay: Induction of apoptosis in human A375 cells xenografted in nude mouse assessed as increase in cleaved caspase-3 levels at 15 mg/kg, ip administered every other day for 2 weeks by immunohistochemical analysis; format: functional, organism-based
Outline: (§5)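 Formalin-fixed, paraffin-embedded A375 xenograft tumors from mice dosed ip every other day (2:1 PEG300/PBS). Serial sections immunostained with rabbit anti-cleaved caspase 3 antibody by the ABC-DAB method.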

[12] = system: A-375; assay: Induction of morphological changes in human A375 cells xenografted in nude mouse assessed as less microvessel density at 30 mg/kg, ip administered every other day for 2 weeks by immunohistochemical analysis; format: functional, organism-based
[13] = system: A-375; assay: Induction of apoptosis in human A375 cells xenografted in nude mouse assessed as increase in cleaved caspase-3 levels at 30 mg/kg, ip administered every other day for 2 weeks by immunohistochemical analysis; format: functional, organism-based
Outline: as §5

[14] = Cytotoxicity against human PC3-TxR cells after 72 hrs by MTS assay; format: functional, cell-based
Outline: as §3

[15] = system: A-375; assay: Cytotoxicity against human A375 cells after 72 hrs by MTS assay; format: functional, cell-based; conditions: A-375, 72 h
Outline: as §2

[16] = organism: Homo sapiens; assay: Inhibition of tubulin polymerization in human WM164 cells assessed as decrease in polymeric tubulin filaments at 100 nM after 18 hrs using DAPI by immunofluorescence-based confocal microscopic method; format: cell-based
Outline: as §4

[17] = Cytotoxicity against human DU145-TxR cells after 72 hrs by MTS assay; format: functional, cell-based
Outline: as §3

[18] = system: A-375; assay: Antitumor activity against human A375 cells xenografted in nude mouse assessed as decrease in tumor weight at 15 mg/kg, ip administered every other day for 2 weeks; format: functional, organism-based
Outline: (§6)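 Nude mice (6–8 weeks) injected subcutaneously in dorsal flank with 2 × 10^6 A375 cells in Matrigel. At ~100 mm3, randomized (n = 8). Compound given ip every other day in 2:1 PEG300/PBS; vehicle equal parts PEG300/PBS. Tumors weighed at sacrifice; mean ± SEM, ANOVA with Dunnett's test versus vehicle.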

[19] = system: DU-145; assay: Cytotoxicity against human DU145 cells after 72 hrs by MTS assay; format: functional, cell-based; conditions: DU-145, 72 h
Outline: as §3

[20] = system: RPMI-7951; assay: Antimigratory activity in human RPMI7951 cells assessed as wound closure at 25 nM after 18 hrs (reference value: 71.8 +/- 1.8%); format: functional
[21] = system: A-375; assay: Antitumor activity against human A375 cells xenografted in nude mouse assessed as decrease in tumor weight at 30 mg/kg, ip administered every other day for 2 weeks; format: functional, organism-based
Outline: as §6

[22] = Resistance index, ratio of IC50 for human PC3-TxR cells to IC50 for human PC3 cells; format: functional
Outline: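 Cells were treated 72 h with 10 concentrations from 0.03 nM to 1 μM, four replicates, A490 read. IC50 by nonlinear regression. RI = IC50 resistant / IC50 parental.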

[23] = system: RPMI-7951; assay: Antimigratory activity in human RPMI7951 cells assessed as wound closure at 5 nM after 18 hrs (reference value: 71.8 +/- 1.8%); format: functional
[24] = system: A-375; assay: Antimigratory activity in human A375 cells after 22 hrs by wound healing assay; format: functional, cell-based
Outline: (§7)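 A375 and RPMI7951 monolayers seeded overnight (200 000 cells/well, triplicate), scratched with a pipet tip, washed, then given medium with 5 or 25 nM compound; untreated control wells. Imaged at 0 h and at 18 h (RPMI7951) or 22 h (A375); wound channel area measured and percent closure calculated. Dunnett's test versus control.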

[25] = system: RPMI-7951; assay: Cytotoxicity against human RPMI7951 cells after 72 hrs by MTS assay; format: functional, cell-based; conditions: RPMI-7951, 72 h
Outline: as §2

[26] = Acute toxicity in nude mouse administered as qd for 5 days; conditions: in vivo
Outline: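 Nude mice, 6–8 weeks old; compound formulated in PEG300 and given as five continuous daily administrations, then monitored for acute toxicity. A single-dose acute MTD was estimated first.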

[27] = system: A-375; assay: Induction of morphological changes in human A375 cells xenografted in nude mouse assessed as less microvessel density at 15 mg/kg, ip administered every other day for 2 weeks by immunohistochemical analysis; format: functional, organism-based
[28] = system: RPMI-7951; assay: Antimigratory activity in human RPMI7951 cells after 18 hrs by wound healing assay; format: functional, cell-based
Outline: as §7

[29] = Resistance index, ratio of IC50 for human DU145-TxR cells to IC50 for human DU145 cells; format: functional
Outline: as §3

[30] = system: A-375; assay: Antimigratory activity in human A375 cells assessed as wound closure at 25 nM after 22 hrs (reference value: 60.7 +/- […]); format: functional

## COc1ccc2c(c1)CCCN2c1nc(Cl)nc2ncccc12
[1]
  inhibition: Dose-dependent effect
[2]
  Activity: 36.4%
[3]
  inhibition in vivo at 30 mg/kg: 72.3%
[4]
  inhibition in vivo at 15 mg/kg: 57.1%
[5]
  t1/2: 84 min
[6]
  inhibition in vivo at 30 mg/kg: 55.6%
[7]
  IC50: 5.5 nM
[8]
  IC50: 12.7 nM
[9]
  inhibition: Active
[10]
  inhibition: Active
[11]
  Activity: Active
[12]
  Activity: Active
[13]
  Activity: Active
[14]
  IC50: 8.7 nM
[15]
  IC50: 5.6 nM
[16]
  inhibition: Active
[17]
  IC50: 19.9 nM
[18]
  Activity: Active
[19]
  IC50: 18.3 nM
[20]
  Activity: 25.5%
[21]; 30 mg/kg
  Activity: Active
[22]
  Ratio IC50: 0.7
[23]
  Activity: 46.4%
[24]
  Activity: Dose-dependent effect
[25]
  IC50: 8.2 nM
[26]
  MTD at 120 h: 50 mg/kg
[27]
  Activity: Active
[28]
  Activity: Dose-dependent effect
[29]
  Ratio IC50: 1.1
[30]
  Activity: 16.9%

## COc1ccc(N(C)c2nc(Cl)nc3ncccc23)cc1OC
[7]
  IC50: 39.5 nM
[15]
  IC50: 39 nM
[25]
  IC50: 47.5 nM

## COc1ccc2c(c1)C(=O)CCN2c1nc(Cl)nc2ncccc12
[7]
  IC50: > 1000 nM
[15]
  IC50: > 1000 nM
[25]
  IC50: > 1000 nM

## COc1ccc2c(c1)CCCN2c1nc(Cl)nc2ccoc12
[1]
  inhibition: Dose-dependent effect
[4]
  inhibition in vivo at 15 mg/kg: 66.5%
[5]
  t1/2: 19.2 min
[7]
  IC50: 3.3 nM
[11]
  Activity: Active
[15]
  IC50: 3.2 nM
[21]; 15 mg/kg, in the assay text read “at 15 mg/kg” for “at 30 mg/kg”
  Activity: Active
[25]
  IC50: 5.1 nM
[26]
  MTD at 120 h: 30 mg/kg
[27]
  Activity: Active
